Experimental data of several laboratories.
Compare with care: the assays were run in different laboratories.
Target: Protein kinase C delta type (PRKCD, Homo sapiens, UniProt Q05655)

SMILES	observed	action	technique	tested at	endpoint	value
COc1cc(Cl)c(C(=O)N[C@@H](CN[C@H]2CC[C@@H](N)CC2)Cc2ccc(C#N)cc2)cc1-c1ccc(CN[C@H](C)c2ccc(C)cc2)o1	enzyme activity	inhibitor	–	1 µM	remaining activity	100%
COc1cc2ncnc(Nc3ccc(Oc4ccccc4)c(C)c3C)c2cc1OC	enzyme activity	inhibitor	–	1 µM	inhibition	23%
CC(C)(C)c1nc2c(s1)c1nc(N)ncc1c1ccc(NS(=O)(=O)c3c(F)cccc3F)c(F)c12	enzyme activity	inhibitor	radiometric	1 µM	remaining activity	100%
N#CCCc1ccc2c(c1)-c1[nH]c3ccc([N+](=O)[O-])cc3c1CC(=O)N2	cell-free assay	–	–	0.5 µM	remaining signal	74.9%
O=C(Nc1cnn(-c2csc(C(=O)NC3COC3)c2)c1)Nc1ccccc1Cl	enzyme activity	inhibitor	–	5 µM	remaining activity	112%
CC(C)c1ccc(NC(=O)c2cccs2)c(-c2nc3ccccc3[nH]c2=O)c1	enzyme activity	inhibitor	–	1 µM	activity vs control	104%
C[C@@H](N)[C@H]1CC[C@H](C(=O)Nc2ccncc2)CC1	enzyme activity	inhibitor	TR-FRET	10 µM	inhibition	82.5%
CS(=O)(=O)NCC[C@H](NC(=O)c1cncc2c1cnn2-c1ccc(F)cc1)c1ccnc(S(C)(=O)=O)c1	cell-free assay	–	competition with immobilised ligand	1 µM	remaining binding	76%
Cc1ccc(Nc2nccc(N(C)c3ccc4c(C)n(C)nc4c3)n2)cc1S(N)(=O)=O	enzyme activity	–	–	0.5 µM	remaining activity	106%
CC(=O)C1=C(C)N(c2cccc(C(F)(F)F)c2)C(=O)N[C@@H]1c1ccc(C#N)nc1	cell-free assay	–	competition with immobilised ligand	1 µM	remaining binding	100%
CCCOc1ccc(OC)c(F)c1C(=O)c1ccc(C(=O)N[C@@H]2CNC[C@H]2NC(=O)c2ccc3[nH]ncc3c2)cc1	enzyme activity	inhibitor	–	0.75 µM	remaining activity	68%
C[C@@]1(Cc2ccc(C#N)cc2)C(=O)N(c2cc(Cl)cc(Cl)c2)c2ncc(C(=O)NC3(c4nc(C5CCC5)no4)CC3)n21	cell-free assay	–	competition with immobilised ligand	1 µM	remaining binding	100%
Cn1cncc1C1=CN(c2ncnc3[nH]cnc23)CCS1	enzyme activity	inhibitor	radiometric	2 µM	inhibition	81.1%
CNCc1ccccc1-c1csc([C@@H](C)Nc2nc(C)nc3cc(OC)c(OC)cc23)c1	cell-free assay	–	competition with immobilised ligand	1 µM	remaining binding	98%
Cc1ccc(NC(=O)c2ccc(C)c(C(F)(F)F)c2)cc1C#Cc1nn(C2CCC(O)CC2)c2ncnc(N)c12 (stereo not shown)	cell-free assay	–	–	10 µM	remaining signal	96%
CO[C@@H](C)c1c(Nc2ccc([C@@H](N(C)C(=O)C3CCS(=O)(=O)CC3)C(F)(F)F)cc2)cnc2cc(Cl)nn12	cell-free assay	–	competition with immobilised ligand	1 µM	remaining binding	90%
CCCS(=O)(=O)Nc1ccc(F)c(C(=O)c2c[nH]c3ncc(-c4ccc(Cl)cc4)cc23)c1F	enzyme activity	inhibitor	–	1 µM	inhibition	< 20%
Nc1ncnc2occ(-c3ccc(NC(=O)Nc4cc(C(F)(F)F)ccc4F)cc3)c12	cell-free assay	–	–	20 µM	remaining signal	14%
Oc1cccc(-c2nc(N3CCOCC3)c3oc4ncccc4c3n2)c1	cell-free assay	–	–	0.5 µM	remaining signal	96%
CC1=C(C#N)C(c2ccc3c(c2)c(NC(=O)c2ccccc2C)nn3C)C(C#N)=C(C)N1	cell-free assay	–	competition with immobilised ligand	1 µM	remaining binding	100%
Cn1cnc(Br)c1C1=CN(c2ncnc3[nH]cnc23)CCS1	enzyme activity	inhibitor	radiometric	50 nM	inhibition	29%
CSc1cccnc1N1CCN(Cc2nc3ccccc3[nH]2)CC1	cell-free assay	–	competition with immobilised ligand	1 µM	remaining binding	100%
CNC(=O)c1cc(Oc2ccc(NC(=O)Nc3ccc(Cl)c(C(F)(F)F)c3)cc2)ccn1	enzyme activity	inhibitor	–	10 µM	inhibition	-6%
O=C1Nc2ccc(Cl)cc2C1=Cc1cc(Cl)c(O)c(Cl)c1	cell-free assay	–	–	0.5 µM	remaining signal	86.7%
CCC(=O)N[C@H]1CC[C@@H](C(=O)N(C)c2ccc(-c3nc4ccccc4o3)cc2)C1	cell-free assay	–	competition with immobilised ligand	1 µM	remaining binding	100%
